Laboratory results published in ChEMBL document CHEMBL1165940, “Design, synthesis and biological evaluation of a novel series of anthrapyrazoles linked with netropsin-like oligopyrrole carboxamides as anticancer agents” (Bioorg Med Chem, 2010).

Tests used:
[1] = molecular target: T1, DNA topoisomerase 1 (Homo sapiens) (UniProt P11387); test: Inhibition of topoisomerase 1-mediated relaxation of supercoiled pBR322 DNA at 20 uM after 20 mins using ethidium bromide staining by electrophoresis relative to control
T1 sequence (whole entry): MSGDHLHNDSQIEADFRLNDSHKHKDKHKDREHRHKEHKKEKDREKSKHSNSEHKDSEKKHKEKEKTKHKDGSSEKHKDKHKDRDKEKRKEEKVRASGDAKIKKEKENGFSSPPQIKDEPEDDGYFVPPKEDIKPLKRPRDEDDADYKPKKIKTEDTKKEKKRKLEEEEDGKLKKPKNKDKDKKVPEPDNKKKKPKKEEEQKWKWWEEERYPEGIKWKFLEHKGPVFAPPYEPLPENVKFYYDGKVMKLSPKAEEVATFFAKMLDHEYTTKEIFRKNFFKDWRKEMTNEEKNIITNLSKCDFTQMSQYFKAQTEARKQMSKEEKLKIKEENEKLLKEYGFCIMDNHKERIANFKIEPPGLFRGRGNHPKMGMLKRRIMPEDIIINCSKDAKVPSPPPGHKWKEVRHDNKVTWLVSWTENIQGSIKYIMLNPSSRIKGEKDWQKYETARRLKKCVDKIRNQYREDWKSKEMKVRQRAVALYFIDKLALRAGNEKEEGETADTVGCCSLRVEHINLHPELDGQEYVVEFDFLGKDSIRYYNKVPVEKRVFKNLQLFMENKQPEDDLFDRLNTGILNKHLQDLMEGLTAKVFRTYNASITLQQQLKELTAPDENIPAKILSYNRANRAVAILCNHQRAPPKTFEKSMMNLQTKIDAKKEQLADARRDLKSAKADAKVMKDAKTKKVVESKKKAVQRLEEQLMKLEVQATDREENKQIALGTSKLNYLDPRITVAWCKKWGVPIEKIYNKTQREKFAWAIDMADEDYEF
In short: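 Nuclear extract (50 ng) used as the topoisomerase I source with 60 ng supercoiled pBR322 and 20 µM drug, 20 min at 37 °C. Reaction stopped with 0.05% SDS, then electrophoresis run without ethidium bromide and gel stained afterwards. Supercoiled band quantified by densitometry relative to DNA alone without enzyme (100%). Camptothecin at 50 µM was the positive control.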

Calf thymus DNA = test: Binding affinity to calf thymus DNA assessed as increase in melting temperature at 1 uM by spectrophotometer analysis; type: nucleic-acid assay; details: Bos taurus
[2] = molecular target: DNA topoisomerase 2-alpha (Homo sapiens) (UniProt P11388); test: Inhibition of human recombinant topoisomerase 2 alpha-mediated Crithidia fasciculate kDNA decatenation at 20 uM relative to control
In short: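 Topoisomerase IIα decatenation of kDNA with 20 µM compound, analysed by gel electrophoresis. Fully decatenated open circular DNA band quantified by densitometry. Inhibition calculated as 100 minus percentage relative integrated band intensity. Etoposide included as a control.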

[3] = molecular target: DNA topoisomerase 2-alpha (Homo sapiens) (UniProt P11388); test: Inhibition of human recombinant topoisomerase 2 alpha assessed as stabilization of enzyme-PBR322 DNA complex at 100 uM relative to control
In short: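 Closed circular pBR322 DNA with topoisomerase IIα and 100 µM compound at 37 °C; components mixed on ice before drug addition. Complexes trapped with SDS and products separated by gel electrophoresis containing ethidium bromide. Linear DNA bands quantified by densitometry relative to the band from 100 µM etoposide, set to 100%.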

K562 [4] = test: Cytotoxicity against human K562 cells after 72 hrs by MTS assay; type: functional, cell-based; details: K562, 72 h
In short: (§1)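 Suspension cultures in αMEM with 10% fetal calf serum: parental K562 and the etoposide-resistant sub-line K/VP.5, which has reduced topoisomerase IIα. Drugs freshly dissolved in DMSO (final ≤1.9% v/v) and given for 72 h, then MTS reduction read by absorbance. IC50 from triplicate data fitted to a four-parameter logistic equation. Resistance factor is IC50 in K/VP.5 divided by IC50 in K562.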

[5] = Cytotoxicity against human K/VP.5 cells after 72 hrs by MTS assay; type: functional, cell-based; details: K/VP.5, 72 h
In short: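 Suspension cultures in αMEM with 10% fetal calf serum: parental K562 and the etoposide-resistant sub-line K/VP.5, which has reduced topoisomerase IIα. IC50 from triplicate data fitted to a four-parameter logistic equation. Resistance factor is IC50 in K/VP.5 divided by IC50 in K562.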

K562 [6] = test: Resistant factor, ratio of IC50 human K/VP.5 cells to IC50 for human K562 cells; type: functional; in short: as §1
[7] = Chemical stability in DMSO-d6 assessed as decomposition after 24 hrs; type: physicochemical
DC3F = test: Cytotoxicity against hamster DC-3F cells; type: functional, cell-based; details: Cricetulus griseus

Sequence of DNA topoisomerase 2-alpha (Homo sapiens) (P11388 whole entry): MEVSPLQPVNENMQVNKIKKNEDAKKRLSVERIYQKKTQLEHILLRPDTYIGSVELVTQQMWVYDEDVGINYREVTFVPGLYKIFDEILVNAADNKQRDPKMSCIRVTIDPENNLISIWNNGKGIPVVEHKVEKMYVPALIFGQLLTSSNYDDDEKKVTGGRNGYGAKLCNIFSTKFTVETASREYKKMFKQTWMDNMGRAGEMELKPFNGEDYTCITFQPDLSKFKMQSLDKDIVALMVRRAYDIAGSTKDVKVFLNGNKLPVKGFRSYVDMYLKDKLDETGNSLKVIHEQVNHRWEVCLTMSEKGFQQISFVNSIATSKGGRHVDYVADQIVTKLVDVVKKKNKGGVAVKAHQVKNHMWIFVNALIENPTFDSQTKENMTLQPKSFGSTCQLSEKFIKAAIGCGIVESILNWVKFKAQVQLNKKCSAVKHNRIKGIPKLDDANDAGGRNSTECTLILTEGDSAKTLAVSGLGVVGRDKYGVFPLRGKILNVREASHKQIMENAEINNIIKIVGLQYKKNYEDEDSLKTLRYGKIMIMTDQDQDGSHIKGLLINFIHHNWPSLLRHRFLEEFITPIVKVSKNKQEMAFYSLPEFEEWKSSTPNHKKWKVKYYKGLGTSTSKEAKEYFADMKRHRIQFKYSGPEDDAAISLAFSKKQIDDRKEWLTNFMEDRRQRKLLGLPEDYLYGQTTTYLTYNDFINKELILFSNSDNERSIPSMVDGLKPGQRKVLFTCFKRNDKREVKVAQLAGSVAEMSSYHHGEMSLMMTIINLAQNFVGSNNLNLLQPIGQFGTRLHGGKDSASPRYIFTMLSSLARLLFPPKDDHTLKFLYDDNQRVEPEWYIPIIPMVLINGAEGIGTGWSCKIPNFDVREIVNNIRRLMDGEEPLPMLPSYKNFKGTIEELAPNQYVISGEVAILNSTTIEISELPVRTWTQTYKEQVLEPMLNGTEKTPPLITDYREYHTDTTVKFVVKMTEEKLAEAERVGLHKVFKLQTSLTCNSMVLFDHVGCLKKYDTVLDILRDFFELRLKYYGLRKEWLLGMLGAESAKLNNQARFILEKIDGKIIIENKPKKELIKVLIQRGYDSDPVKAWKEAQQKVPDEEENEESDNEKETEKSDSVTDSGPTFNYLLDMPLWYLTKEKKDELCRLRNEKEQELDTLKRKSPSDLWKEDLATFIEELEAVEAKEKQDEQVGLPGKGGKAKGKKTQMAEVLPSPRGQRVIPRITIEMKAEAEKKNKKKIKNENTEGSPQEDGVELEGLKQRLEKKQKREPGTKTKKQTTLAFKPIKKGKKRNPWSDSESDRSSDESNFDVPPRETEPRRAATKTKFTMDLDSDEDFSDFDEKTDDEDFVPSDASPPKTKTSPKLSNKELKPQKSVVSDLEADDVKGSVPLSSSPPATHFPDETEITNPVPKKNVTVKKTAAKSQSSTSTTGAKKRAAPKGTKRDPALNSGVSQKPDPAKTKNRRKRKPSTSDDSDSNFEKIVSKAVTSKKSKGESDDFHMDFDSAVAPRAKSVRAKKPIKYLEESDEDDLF

inhibition [1] [%] | ΔTm (Calf thymus DNA) [°C] | inhibition [2] [%] | % cleavage [3] [%] | Stability [7] | Structure (SMILES) | IC50 (K562 [4]) [µM] | IC50 [5] [µM] | Ratio IC50 (K562 [6]) | IC50 (DC3F) [µM]
62 | 2.7 | 100 | 18 | – | NCCn1nc2c3c(cccc31)C(=O)c1c(Cl)cccc1-2 | 3.3 | 3.5 | 1 | –
– | 5.3 | – | – | – | CN(C)CCNc1cccc2c1C(=O)c1cccc3c1c-2nn3CCNC(=O)c1cc(NC(=O)c2cc(NC(=O)CN(C)C)cn2C)cn1C | 0.21 | 0.63 | 3 | –
11 | 1.3 | 91 | 18 | Stable | Cn1cc(NC(=O)OC(C)(C)C)cc1C(=O)NCCn1nc2c3c(cccc31)C(=O)c1ccccc1-2 | 14.4 | 22 | 1.5 | –
16 | 1.6 | 94 | 18 | – | CN(C)CC(=O)Nc1cc(C(=O)NCCn2nc3c4c(cccc42)C(=O)c2ccccc2-3)n(C)c1 | 2.7 | 3.9 | 1.4 | –
21 | 0.6 | 97 | 22 | – | CN(C)CC(=O)Nc1cc(C(=O)NCCn2nc3c4c(cccc42)C(=O)c2c(Cl)cccc2-3)n(C)c1 | 3.5 | 5.3 | 1.5 | –
– | 8.4 | 30 | 0 | – | COc1cccc2c1C(=O)c1c(O)c3c(c(O)c1C2=O)C[C@@](O)(C(=O)CO)C[C@@H]3O[C@H]1C[C@H](N)[C@H](O)[C@H](C)O1 [DOXORUBICIN] | 0.033 | – | – | –
31 | 1.7 | 97 | – | – | CN(C)CC(=O)Nc1cc(C(=O)Nc2cc(C(=O)NCCn3nc4c5c(cccc53)C(=O)c3c(Cl)cccc3-4)n(C)c2)n(C)c1 | 0.19 | 0.21 | 1.1 | –
52 | 0.6 | 94 | 16 | – | Cn1cc(NC(=O)c2cc(N)cn2C)cc1C(=O)NCCn1nc2c3c(cccc31)C(=O)c1c(Cl)cccc1-2 | 12.5 | 36.6 | 2.9 | –
49 | 2.7 | 91 | 6 | – | Cn1cc(NC(=O)c2cc(N)cn2C)cc1C(=O)NCCn1nc2c3c(cccc31)C(=O)c1ccccc1-2 | 4.1 | 6.4 | 1.5 | –
66 | 0.9 | 60 | 24 | – | O=C1c2ccccc2-c2nn(CCO)c3cccc1c23 | 11.9 | 10.2 | 0.9 | –
23 | 4.3 | 91 | – | – | CN(C)CC(=O)Nc1cc(C(=O)Nc2cc(C(=O)NCCn3nc4c5c(cccc53)C(=O)c3ccccc3-4)n(C)c2)n(C)c1 | 0.13 | 0.14 | 1.1 | –

The next lines start with the compound.

Structure (SMILES) | inhibition [1] [%] | ΔTm (Calf thymus DNA) [°C] | inhibition [2] [%] | % cleavage [3] [%] | Stability [7] | IC50 (K562 [4]) [µM] | IC50 [5] [µM] | Ratio IC50 (K562 [6]) | IC50 (DC3F) [µM]
Cn1cc(NC(=O)c2cc(NC(=O)OC(C)(C)C)cn2C)cc1C(=O)NCCn1nc2c3c(cccc31)C(=O)c1ccccc1-2 | 31 | 0.4 | 91 | 4 | – | 1 | 0.82 | 0.8 | –
NCCn1nc2c3c(cccc31)C(=O)c1ccccc1-2 | 100 | 2.2 | 75 | 29 | – | 1.8 | 3.1 | 1.7 | –
Cn1cc(NC(=O)c2cc(NC(=O)CNC(=N)N)cn2C)cc1C(=O)NCCC(=N)N [NETROPSIN] | – | 5.7 | 39 | 0 | – | > 50 | > 50 | – | 3200
Cn1cc(N)cc1C(=O)NCCn1nc2c3c(cccc31)C(=O)c1ccccc1-2 | 10 | 1.8 | 94 | 26 | – | 12.7 | 21.9 | 1.7 | –
Cn1cc(NC(=O)OC(C)(C)C)cc1C(=O)NCCn1nc2c3c(cccc31)C(=O)c1c(Cl)cccc1-2 | 47 | 0.7 | 94 | 11 | Stable | 10.7 | 11 | 1 | –
Cn1cc(N)cc1C(=O)NCCn1nc2c3c(cccc31)C(=O)c1c(Cl)cccc1-2 | 14 | 0.8 | 91 | 29 | – | 9.9 | 11.4 | 1.2 | –
Cn1cc(NC(=O)c2cc(NC(=O)OC(C)(C)C)cn2C)cc1C(=O)NCCn1nc2c3c(cccc31)C(=O)c1c(Cl)cccc1-2 | 47 | 1 | 97 | 24 | – | 2 | 1.4 | 0.7 | –
O=C1c2c(Cl)cccc2-c2nn(CCO)c3cccc1c23 | 70 | 0.3 | 56 | 14 | – | 14.3 | 12 | 0.8 | –
